Screens deposited in PubChem by several laboratories.
DNMT1 inh: DNMT1 (human) enzyme inhibition; P26358; DNMT1 molecular beacon, Hinp1I cleavage, fluorescence; inhibition (reported as % activation of signal), % at 10 µM; 360,000 tested, 0.83% active; in the data active means inhibition above about 50%
SUMO1-SIM PPI: modulators of human SUMO1-mediated protein-protein interactions; P63165; SUMO1 binding to a labelled peptide, TR-FRET, 1 h; 360,000 tested, 0.33% active; AID 602429; inhibition, % at 20 µM; in the data active means inhibition above about 37%
Target sequence (P63165 whole entry, looked up): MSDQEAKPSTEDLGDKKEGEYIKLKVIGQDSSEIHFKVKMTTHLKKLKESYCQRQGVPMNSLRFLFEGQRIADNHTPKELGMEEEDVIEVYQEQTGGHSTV
Scp1 inh: blocks human Scp-1 phosphatase activity; Q9GZU7; Recombinant Scp1, phosphopeptide, malachite green phosphate absorbance; inhibition, % at 20 µM; 340,000 tested, 0.88% active; AID 493091;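 active means inhibition above about 50% at 20 µM, limit read from the data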
Target sequence (Q9GZU7 76-261 limits assumed): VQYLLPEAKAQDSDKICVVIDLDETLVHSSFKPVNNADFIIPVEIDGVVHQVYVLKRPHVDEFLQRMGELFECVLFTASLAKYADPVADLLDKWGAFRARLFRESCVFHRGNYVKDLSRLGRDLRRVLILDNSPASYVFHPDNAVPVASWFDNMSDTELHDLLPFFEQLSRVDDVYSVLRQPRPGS
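Test system: SCP-1 phosphatase catalytic domain, residues 76-261; measured by: colorimetric phosphate reagent with accelerator and stabiliser, absorbance at 630 nm; timing: enzyme reaction 45 min at room temperature, colour 5 min, stabilisation 30 min; also added: Phosphorylated 17-residue peptide substrate; compound dosing: one concentration, 20 µM, with 1.0% DMSO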
STEP inh: blocks human striatal-enriched tyrosine phosphatase. P54829. recombinant STEP, OMFP fluorogenic substrate, fluorescence. inhibition, % at 20 µM. 360,000 tested, 0.25% active. AID 588621;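 active means inhibition at 20 µM, scaled per plate between control wells, above about 37%, limit read from the data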
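Material: STEP (striatal-enriched tyrosine phosphatase) enzyme, cell-free; Compound dosing: 20 µM single dose in 1% DMSO; Technique: fluorescence read at 480 nm ex / 540 nm em; Times: reaction 20 min, ambient temperature; Medium: 50 mM Bis-Tris pH 6.0 with 2.5 mM DTT and 0.005% Tween 20; Also added: OMFP at 25 µM.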
LMPTP inh: blocks human LMPTP phosphatase; recombinant LMPTP-A, OMFP fluorogenic substrate, fluorescence intensity; inhibition, % at 20 µM; AID 651560; P24666; 360,000 tested, 0.22% active;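 active means compounds that cut the enzyme signal by at least half of the control window in the single-dose screen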
Target sequence (P24666 whole entry, looked up): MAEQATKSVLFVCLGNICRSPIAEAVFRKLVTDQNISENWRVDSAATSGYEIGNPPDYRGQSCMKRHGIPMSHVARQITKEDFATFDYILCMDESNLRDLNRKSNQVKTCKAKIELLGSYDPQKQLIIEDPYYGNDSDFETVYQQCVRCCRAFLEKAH
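Test system – LMPTP-A enzyme · Amount – LMPTP-A at 0.625 nM final in the reaction · Buffer or medium – Bis-Tris pH 6.0, DTT, detergent · Reagent – OMFP 400 µM · Doses – single 20 µM dose · Schedule – reaction 50 min, room temperature, dark · Detection – fluorescence intensity of OMFP turnover product · Evaluation – percent inhibition versus substrate-only and uninhibited controls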
F508del corr: correctors of CFTR F508del function in bronchial epithelial cells; CFBE cells, YFP halide quenching; stimulated with forskolin plus potentiator P3; % fluorescence drop versus neutral controls; activity (quench increase), % at 7.58 µM; 350,000 tested, 0.36% active;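 active means mean added fluorescence quench of at least 8% versus neutral control, with both replicates also reaching 8%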;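 further: cells transiently co-express mutant CFTR-F508del with the halide-sensitive YFP; corrector assay measuring rescue of mutant channel to the surface after 24 h compound exposure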
Scp1 confirm: Scp-1 (human) inhibition, single-dose confirmed; recombinant SCP-1 catalytic domain, phosphate release, malachite green absorbance; AID 540281; shares compounds with Scp1 inh; 2,500 tested, 61% active; inhibition, % at 20 µM
Scp-1 MG ctr: counter-screen for Scp-1 inhibitors: colorimetric interference | shares compounds with Scp1 inh | Colorimetric interference counterscreen, malachite green absorbance 630 nm | apparent inhibition (interference), % at 20 µM | 2,500 tested, under 10 active;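 further: compounds added after enzyme reaction finished so only phosphate colour detection is probed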
Scp-1 Tm shift: Scp-1 (human) binding by thermal shift | 1,500 tested, 25% active | Recombinant SCP1, Sypro Orange thermal shift Tm | thermal shift relative to vanadate control, % at 40 µM | shares compounds with Scp1 inh;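 active means substances whose mean melting-temperature shift, as a percentage of the reference inhibitor's shift, reaches about 5.3%, limit read from the data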
DNMT1 inh conf: DNMT1 inhibition confirmation, single concentration; shares compounds with DNMT1 inh; DNMT1 molecular beacon HinP1I cleavage, fluorescence; inhibition, % at 10 µM; 2,300 tested, 8% active;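 active means average inhibition of at least 30% in the single-concentration confirmation test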
Beacon interf: beacon fluorescence artifact counter-screen; shares compounds with DNMT1 inh; DNMT1 molecular beacon spectral interference counterscreen, fluorescence 485/520; activation (fluorescence interference), % at 10 µM; 2,300 tested, 1% active; AID 602387;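 active means activation of at least 30% at 10 µM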;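 further: DNMT1 catalytic domain with a HinP1I cleavage step and a FAM/dabcyl DNA beacon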
STEP inh conf: STEP (human) phosphatase inhibition, single concentration confirmation; shares compounds with STEP inh; AID 623866; 520 tested, 32% active; inhibition, % at 20 µM; recombinant STEP, OMFP fluorogenic substrate, fluorescence; call rule not given here
Hits are given with their value; – = inactive; · = no result shown. Shown are actives, neighbours in structure and some others; about 1.6% of the full set was active somewhere.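 How the source made its calls, unless noted: active means inhibition of at least 30% at 20 µM; inactive means the rest.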

SMILES | DNMT1 inh | SUMO1-SIM PPI | Scp1 inh | STEP inh | LMPTP inh | F508del corr | Scp1 confirm | Scp-1 MG ctr | Scp-1 Tm shift | STEP inh conf | others
O=C1NN(c2cccc(Br)c2)C(=O)/C1=C\c1ccc(N2CCOCC2)cc1 | 65 | – | 52 | 82 | 66 | · | 48 | – | – | 72 | DNMT1 inh conf=–;Beacon interf=–
O=C(Nc1cccc(-c2nc3ncccc3o2)c1)c1sc2cc(Cl)ccc2c1Cl | – | – | 95 | 90 | 51 | – | 57 | – | – | –
O=C(NCCN1CCOCC1)c1cccc2c1C(=O)c1ccc(N3CCCC3)cc1S2(=O)=O | – | – | – | – | – | – | · | · | · | ·
O=C(Nc1cc(F)ccc1F)N[C@H]1CC[C@@H](CC(=O)N2CCc3ccccc3C2)O[C@H]1CO | · | · | · | · | · | – | · | · | · | ·
Cc1c(Cl)cccc1-c1ccc(/C=N/n2cnnc2)o1 | – | – | – | – | – | · | · | · | · | ·
COc1cc(/C=C2/SC(=S)N(CCC(=O)Nc3ccc(C(=O)O)cc3)C2=O)cc(OC)c1OC | – | – | 68 | 42 | – | – | 63 | – | 25 | –
COc1ccc2nc(COC(=O)c3cccc([N+](=O)[O-])c3)c(C(C)=O)[n+]([O-])c2c1 | – | – | – | – | – | – | · | · | · | ·
CC1=C(C(=O)OC(C)C)C(c2ccc(Cl)cc2)n2c(s/c(=C\c3ccc(OCC(=O)O)cc3)c2=O)=N1 (stereo not drawn) | 86 | 97 | 56 | – | – | – | 49 | – | – | 52
O=C1c2cccc3cccc(c23)C(=O)N1c1ccc2ncccc2c1 | – | – | 101 | 100 | – | · | 74 | – | – | –
O=C(/C=C/c1ccccc1Cl)Nc1ccc2c(c1)C(=O)NC2=O | 65 | – | 101 | 95 | 71 | – | 85 | – | 6.8 | – | DNMT1 inh conf=–;Beacon interf=–
O=C(O)c1ccc(Nc2nc(-c3ccc([N+](=O)[O-])cc3)nc3ccccc23)cc1 | – | – | 82 | 89 | 63 | – | 57 | – | 9.2 | –
Cc1c(Cc2ccccc2)c(=O)oc2c(C)c(OCC(=O)NCC3CCC(C(=O)O)CC3)ccc12 (stereo not drawn) | – | – | 85 | 65 | – | – | 56 | – | – | –
O=C(O)C(S)C(S)C(=O)O (stereo not drawn) | 86 | – | 96 | 50 | – | · | 65 | – | – | 101
Cc1c(CC(=O)NCCCCCC(=O)O)c(=O)oc2c(C)c3oc4c(c3cc12)CCCC4 | – | – | 94 | 97 | – | – | 94 | – | – | 89
CCCNC(=O)C[C@H]1CC[C@@H]2[C@H](COc3ccc(NC(=O)c4cccs4)cc3C(=O)N2C)O1 | · | · | · | · | · | – | · | · | · | ·
COc1cc(NS(=O)(=O)c2ccc(NS(=O)(=O)c3ccc(NC(C)=O)cc3)cc2)nc(OC)n1 | – | – | – | – | – | – | · | · | · | ·
Cc1ccc(C(=O)OCC(=O)N2C(C)CCCC2C)cc1S(=O)(=O)N1CCOCC1 (stereo not drawn) | – | – | – | – | – | – | · | · | · | ·
Cn1c(SCC(=O)N/N=C/C=C/c2ccccc2[N+](=O)[O-])nc2ccccc21 | – | – | – | – | – | · | · | · | · | ·
COc1ccc(CN(C)C[C@H]2OCCCC[C@H](C)Oc3ccc(NC(=O)CCCN(C)C)cc3C(=O)N([C@H](C)CO)C[C@H]2C)cc1 | · | · | · | · | · | – | · | · | · | ·
C=CCNC(=O)c1ccc(Cn2c(=S)[nH]c3cc4c(cc3c2=O)OCO4)cc1 | – | – | 86 | 47 | – | · | 58 | – | – | –
O=C(COc1ccc(/C=N/NC(=O)c2ccc(O)cc2)cc1)Nc1cccc([N+](=O)[O-])c1 | – | – | 96 | 74 | 59 | – | 61 | – | 13 | 94
NC(=O)CC[C@H](NC(=O)c1ccc(F)cc1)C(=O)OCC(=O)Nc1c(F)c(F)c(F)c(F)c1F | – | – | – | – | – | – | · | · | · | ·
O=C(CCN1C(=O)/C(=C/c2ccc(Cl)cc2)SC1=S)Nc1ccc(C(=O)O)cc1 | – | – | 92 | 49 | 75 | – | 69 | – | – | –
CO[C@H](CN(C)C(=O)c1ccc2c(c1)OCO2)[C@H](C)CN([C@H](C)CO)S(=O)(=O)c1ccc(C)cc1 | · | · | · | · | · | – | · | · | · | ·
CCOc1ccc(C(=O)N/N=C/c2cc([N+](=O)[O-])cs2)cc1 | – | – | 107 | 91 | 71 | – | 82 | – | – | – | DNMT1 inh conf=–;Beacon interf=–
SMILES | DNMT1 inh | SUMO1-SIM PPI | Scp1 inh | STEP inh | LMPTP inh | F508del corr | Scp1 confirm | Scp-1 MG ctr | Scp-1 Tm shift | STEP inh conf | others
O=C(Nc1cc([N+](=O)[O-])ccc1O)c1cccc(C(=O)Nc2cc([N+](=O)[O-])ccc2O)c1 | – | 56 | 98 | 99 | 97 | – | 96 | – | 16 | 59
Cc1c(CC(=O)O)c(=O)oc2c(C)c(OCc3ccccc3Br)ccc12 | – | – | 91 | 98 | – | – | 62 | – | – | 65
O=C1NC(=S)N(C(=O)c2ccc(F)cc2)/C1=C/c1cccnc1 | – | – | 95 | 43 | – | – | 56 | – | – | –
O=C(c1ccc2c(c1)OCO2)N1CC(=O)N2[C@@H](CO)[C@H](c3ccc(C#Cc4ccccc4)cc3)[C@@H]2C1 | · | · | · | · | · | – | · | · | · | ·
C/C=C/c1ccc2c(c1)O[C@H](CN(C)C(=O)Nc1cccc(F)c1)[C@H](C)CN([C@@H](C)CO)S2(=O)=O | · | · | · | · | · | – | · | · | · | ·
O=C(CN1CCN(S(=O)(=O)c2ccccc2)CC1)Nc1ccccc1C(=O)c1ccccc1 | – | – | – | – | – | · | · | · | · | ·
CC(C)NC(=O)N(C)C[C@@H]1OCCCC[C@@H](C)Oc2ccc(NS(=O)(=O)c3ccc(Cl)cc3)cc2C(=O)N([C@@H](C)CO)C[C@@H]1C | · | · | · | · | · | – | · | · | · | ·
CCOC(=O)c1ccc(NC(=O)CSc2nnc(-c3cccs3)n2CC)cc1 | – | – | – | – | – | · | · | · | · | ·
CCOC(=O)CSc1nnc(-c2cc(OC)c(OC)c(OC)c2)o1 | – | – | – | – | – | – | · | · | · | ·
